Assay results as given in ChEMBL document CHEMBL1130118, “A novel radioiodination reagent for protein radiopharmaceuticals with L-lysine as a plasma-stable metabolizable linkage to liberate m-iodohippuric acid after lysosomal proteolysis” (J Med Chem, 1997).
Several values for one entry are separate records, joined by “and”; a condition that tells them apart may be missing. Equal entries are not always repeated.

Experiments:
Type in all cases: ADME, organism-based
Mus musculus [1] = assay: The biodistribution time for [131 I ]L-HML-NGA radioactivity after concomitant administration of [131 I ]L-HML-NGA and [125 I ]D-HML-NGA in mice. It is expressed as percent injected dose per gram of blood tissue.; conditions: in vivo
Procedure, shortened: (§1)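 Six-week-old male ddY mice were given one i.v. co-injection of a 131I/125I-labelled NGA pair, each diluted to 90 µg/mL protein in 0.1 M PBS pH 6.0 and mixed 1:1, giving 9 µg of each radioiodinated NGA per mouse. Groups of five were killed at 5, 15, 30 min, 1 h and 3 h. Organs were weighed and counted in a well counter. Values are % ID per organ, blood as % ID/g, mean (SD).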

Mus musculus [2] = assay: The biodistribution time for [131 I ]L-HML-NGA radioactivity after concomitant administration of [131 I ]L-HML-NGA and [125 I ]D-HML-NGA in mice. It is expressed as percent injected dose per intestine.; conditions: in vivo; procedure, shortened: as §1
Mus musculus [3] = assay: The biodistribution time for [131 I ]L-HML-NGA radioactivity after concomitant administration of [131 I ]L-HML-NGA and [125 I ]D-HML-NGA in mice. It is expressed as percent injected dose per neck.; conditions: in vivo; procedure, shortened: as §1
Mus musculus [4] = assay: The biodistribution time for [131 I ]L-HML-NGA radioactivity after concomitant administration of [131 I ]L-HML-NGA and [125 I ]L-HML-IT-NGA in mice. It is expressed as percent injected dose per liver; conditions: in vivo; procedure, shortened: as §1
Mus musculus [5] = assay: The biodistribution time for [131 I ]L-HML-NGA radioactivity after concomitant administration of [131 I ]L-HML-NGA and [125 I ]MIH-NGA in mice. It is expressed as percent injected dose per intestine.; conditions: in vivo; procedure, shortened: as §1
Mus musculus [6] = assay: The biodistribution time for [131 I ]L-HML-NGA radioactivity after concomitant administration of [[131 I ]L-HML-NGA and [125 I ]MIH-NGA in mice. It is expressed as percent injected dose per kidney.; conditions: in vivo; procedure, shortened: as §1
Homo sapiens [7] = species on record: Homo sapiens; assay: The percent protein-bound radioactivity in NGAfractions following incubation of radioiodinated [131 I ]L-HML-NGA in human serum after 1 hour
Procedure, shortened: (§2)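 Conjugates were diluted to 0.5 mg/mL in 0.1 M PBS pH 6.0, and 20 µL was added to 230 µL of freshly prepared human serum. Samples were incubated at 37 °C and taken at 1, 3, 6 or 24 h. Protein-bound fraction (Rf 0) was separated from small metabolites (Rf 0.6-0.9) by paper chromatography in methanol-water 4:1. Protein-bound radioactivity was divided by the initial radiochemical purity. Values are mean (SD).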

Homo sapiens [8] = species on record: Homo sapiens; assay: The percent protein-bound radioactivity in NGAfractions following incubation of radioiodinated [131 I ]L-HML-NGA in human serum after 24 hours; procedure, shortened: as §2
Homo sapiens [9] = species on record: Homo sapiens; assay: The percent protein-bound radioactivity in NGAfractions following incubation of radioiodinated [131 I ]L-HML-NGA in human serum after 3 hours; conditions: in vivo; procedure, shortened: as §2
Homo sapiens [10] = species on record: Homo sapiens; assay: The percent protein-bound radioactivity in NGAfractions following incubation of radioiodinated [131 I ]L-HML-NGA in human serum after 6 hours; conditions: in vivo; procedure, shortened: as §2
[11] = Cumulative radioactivity exerted by [131 I ]L-HML-NGA in the feces at 24 hour postinjection of [131 I ]L-HML-NGA and [125 I ]HML-IT-NGA.; conditions: in vivo
Procedure, shortened: (§3)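 Mice received one i.v. co-injection of the dual-isotope NGA mixture, 9 µg of each radioiodinated protein, and were housed in metabolic cages for 24 h. Cumulative urine and feces were collected and counted. Values are % injected dose, mean (SD) of five animals, with a Student's paired t-test between the two co-administered conjugates.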

[12] = Cumulative radioactivity exerted by [131 I ]L-HML-NGA in the urine at 24 hour postinjection of [131 I ]L-HML-NGA and [125 I ]D-HML-NGA.; conditions: in vivo; procedure, shortened: as §3

Radioactivity (Mus musculus [4]): 54.25% | Radioactivity (Homo sapiens [7]): 99.78% | Radioactivity (Homo sapiens [8]): 97.23% | Radioactivity (Homo sapiens [9]): 99.07% | Radioactivity (Homo sapiens [10]): 98.39% | Radioactivity [11]: 2.83% | Radioactivity [12]: 80.78%
Structure (SMILES): N[C@@H](CS)C(=O)SC1CC(=O)N(CCCC[C@H](NC(=O)CNC(=O)c2cccc([131I])c2)C(=O)O)C1=O (some centres not stated)
Radioactivity (Mus musculus [1]): 1.9% and 3.14% and 1.63% and 0.82% and 0.5% | Radioactivity (Mus musculus [2]): 1.77% and 4.88% and 7.76% and 9.83% and 8.6% | Radioactivity (Mus musculus [3]): 0.13% and 0.28% and 0.17% and 0.12% and 0.05% | Radioactivity (Mus musculus [5]): 0.78% and 3.57% and 5.41% and 6.15% and 4.54% | Radioactivity (Mus musculus [6]): 0.84% and 4.16% and 2.19% and 0.51% and 0.16%
